We go through one compound from ChEMBL document CHEMBL1139385, “Structural analysis of ARC-type inhibitor (ARC-1034) binding to protein kinase A catalytic subunit and rational design of bisubstrate analogue inhibitors of basophilic protein kinases” (J Med Chem, 2009).

Where a SMILES comes first, the peptide text is derived from it. [ ]: non-standard residue; d: D form. The star is where a group is joined. Adenosine(5'-uronoyl) = Nc1ncnc2c1ncn2[C@@H]1O[C@H](C(=O)*)[C@@H](O)[C@H]1O; Ahx = NCCCCCC(=O)O

Usually inhibition stands for the change of the read-out against control, counted positive when it falls.

Experiment [1] has as its target Serine/threonine-protein kinase D3 (Homo sapiens) (UniProt O94806). In words: Inhibition of PKD3 at 100 nM relative to control. Put shortly: (§1)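 Activity is expressed as percent inhibition versus control incubations lacking inhibitor. Values are means of duplicate determinations.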
In experiment [2] the target is 5'-AMP-activated protein kinase subunit gamma-1 (Homo sapiens) (UniProt P54619). In words: Inhibition of AMPKgamma1 at 100 nM relative to control. The method, boiled down:
as §1

The target of experiment [3] is Serine/threonine-protein kinase D2 (Homo sapiens) (UniProt Q9BZL6). In words: Inhibition of PKD2 at 100 nM relative to control. Put shortly:
as §1

Experiment [4] concerns the target 5'-AMP-activated protein kinase subunit beta-1 (Homo sapiens) (UniProt Q9Y478). In words: Inhibition of AMPKbeta1 at 100 nM relative to control. Put shortly:
as §1

Experiment [5] addresses Serine/threonine-protein kinase PAK 6 (Homo sapiens) (UniProt Q9NQU5). In words: Inhibition of PAK6 at 100 nM relative to control. The method, boiled down:
as §1

In experiment [6] the target is Protein kinase C eta type (Homo sapiens) (UniProt P24723). Nature of the experiment: Inhibition of PKCeta at 100 nM relative to control. Put shortly: as §1
For experiment [7], the target named is Serine/threonine-protein kinase PAK 4 (Homo sapiens) (UniProt O96013). In words: Inhibition of PAK4 at 100 nM relative to control. Put shortly: as §1
The target of experiment [8] is Protein kinase C epsilon type (Homo sapiens) (UniProt Q02156). Nature of the experiment: Inhibition of PKCepsilon at 100 nM relative to control. The method, boiled down:
as §1

Experiment [9] has as its target Glycogen synthase kinase-3 beta (Homo sapiens) (UniProt P49841). Nature of the experiment: Inhibition of GSK3-beta at 100 nM relative to control. The method, boiled down: as §1
For experiment [10], the target named is Ribosomal protein S6 kinase alpha-2 (Homo sapiens) (UniProt Q15349). Nature of the experiment: Inhibition of RSK3 at 100 nM relative to control. Put shortly:
as §1

For experiment [11], the target named is RAC-beta serine/threonine-protein kinase (Homo sapiens) (UniProt P31751). In words: Inhibition of AKT2 at 100 nM relative to control. Put shortly:
as §1

Experiment [12] addresses RAC-alpha serine/threonine-protein kinase (Homo sapiens) (UniProt P31749). In words: Inhibition of AKT1 at 100 nM relative to control. The method, boiled down:
as §1

Chain of Protein kinase C epsilon type (Homo sapiens) (Q02156 whole entry): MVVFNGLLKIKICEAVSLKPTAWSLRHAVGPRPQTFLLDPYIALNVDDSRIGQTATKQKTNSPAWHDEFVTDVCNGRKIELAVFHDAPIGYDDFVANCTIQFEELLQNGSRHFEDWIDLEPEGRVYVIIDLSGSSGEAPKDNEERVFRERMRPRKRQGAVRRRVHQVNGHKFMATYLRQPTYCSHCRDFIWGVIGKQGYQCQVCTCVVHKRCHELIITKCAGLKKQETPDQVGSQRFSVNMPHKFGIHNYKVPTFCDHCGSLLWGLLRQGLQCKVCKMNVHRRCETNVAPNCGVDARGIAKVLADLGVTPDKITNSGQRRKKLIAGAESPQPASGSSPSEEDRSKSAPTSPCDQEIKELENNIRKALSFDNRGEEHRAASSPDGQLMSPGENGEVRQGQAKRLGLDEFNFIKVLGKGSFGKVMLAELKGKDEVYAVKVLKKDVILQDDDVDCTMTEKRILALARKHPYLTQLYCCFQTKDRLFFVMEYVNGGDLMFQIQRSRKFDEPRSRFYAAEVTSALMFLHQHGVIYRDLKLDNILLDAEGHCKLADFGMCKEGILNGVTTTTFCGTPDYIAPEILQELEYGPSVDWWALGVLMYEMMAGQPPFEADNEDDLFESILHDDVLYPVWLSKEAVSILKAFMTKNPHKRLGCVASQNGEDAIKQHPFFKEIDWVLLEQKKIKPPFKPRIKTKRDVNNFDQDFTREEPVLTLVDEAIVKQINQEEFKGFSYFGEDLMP
Chain of 5'-AMP-activated protein kinase subunit gamma-1 (Homo sapiens) (P54619 whole entry): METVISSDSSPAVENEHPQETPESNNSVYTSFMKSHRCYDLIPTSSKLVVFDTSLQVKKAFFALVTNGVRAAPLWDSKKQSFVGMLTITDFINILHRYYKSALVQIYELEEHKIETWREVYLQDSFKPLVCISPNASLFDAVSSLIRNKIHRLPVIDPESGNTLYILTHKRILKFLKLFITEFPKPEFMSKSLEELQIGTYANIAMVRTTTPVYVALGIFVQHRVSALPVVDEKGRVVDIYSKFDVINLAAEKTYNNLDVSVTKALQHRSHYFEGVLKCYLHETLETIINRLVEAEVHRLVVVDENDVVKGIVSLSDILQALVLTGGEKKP
Chain of Serine/threonine-protein kinase D3 (Homo sapiens) (O94806 whole entry): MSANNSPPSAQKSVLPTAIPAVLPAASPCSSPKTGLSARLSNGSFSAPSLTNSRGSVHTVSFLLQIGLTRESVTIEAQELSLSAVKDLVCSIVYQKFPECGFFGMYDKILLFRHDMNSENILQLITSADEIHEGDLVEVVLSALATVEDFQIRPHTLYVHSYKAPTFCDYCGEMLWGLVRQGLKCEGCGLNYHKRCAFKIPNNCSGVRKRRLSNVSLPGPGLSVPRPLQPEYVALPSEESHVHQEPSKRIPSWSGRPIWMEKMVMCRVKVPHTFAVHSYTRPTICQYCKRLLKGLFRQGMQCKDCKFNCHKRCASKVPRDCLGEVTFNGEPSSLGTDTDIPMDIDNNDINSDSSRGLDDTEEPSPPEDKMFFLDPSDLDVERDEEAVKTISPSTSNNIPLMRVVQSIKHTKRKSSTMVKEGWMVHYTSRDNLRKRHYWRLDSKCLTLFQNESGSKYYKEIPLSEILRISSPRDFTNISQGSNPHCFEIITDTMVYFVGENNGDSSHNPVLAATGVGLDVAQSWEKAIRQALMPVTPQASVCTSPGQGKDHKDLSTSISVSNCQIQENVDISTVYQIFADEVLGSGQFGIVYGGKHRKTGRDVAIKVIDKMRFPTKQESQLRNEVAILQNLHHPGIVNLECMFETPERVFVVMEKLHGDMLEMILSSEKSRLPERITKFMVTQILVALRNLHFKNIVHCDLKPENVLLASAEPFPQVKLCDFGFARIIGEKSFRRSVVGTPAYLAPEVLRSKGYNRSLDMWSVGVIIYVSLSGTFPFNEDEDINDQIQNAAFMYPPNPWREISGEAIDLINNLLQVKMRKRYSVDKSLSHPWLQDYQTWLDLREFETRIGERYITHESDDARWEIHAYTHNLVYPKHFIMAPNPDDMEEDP
Chain of Serine/threonine-protein kinase PAK 6 (Homo sapiens) (Q9NQU5 whole entry, looked up): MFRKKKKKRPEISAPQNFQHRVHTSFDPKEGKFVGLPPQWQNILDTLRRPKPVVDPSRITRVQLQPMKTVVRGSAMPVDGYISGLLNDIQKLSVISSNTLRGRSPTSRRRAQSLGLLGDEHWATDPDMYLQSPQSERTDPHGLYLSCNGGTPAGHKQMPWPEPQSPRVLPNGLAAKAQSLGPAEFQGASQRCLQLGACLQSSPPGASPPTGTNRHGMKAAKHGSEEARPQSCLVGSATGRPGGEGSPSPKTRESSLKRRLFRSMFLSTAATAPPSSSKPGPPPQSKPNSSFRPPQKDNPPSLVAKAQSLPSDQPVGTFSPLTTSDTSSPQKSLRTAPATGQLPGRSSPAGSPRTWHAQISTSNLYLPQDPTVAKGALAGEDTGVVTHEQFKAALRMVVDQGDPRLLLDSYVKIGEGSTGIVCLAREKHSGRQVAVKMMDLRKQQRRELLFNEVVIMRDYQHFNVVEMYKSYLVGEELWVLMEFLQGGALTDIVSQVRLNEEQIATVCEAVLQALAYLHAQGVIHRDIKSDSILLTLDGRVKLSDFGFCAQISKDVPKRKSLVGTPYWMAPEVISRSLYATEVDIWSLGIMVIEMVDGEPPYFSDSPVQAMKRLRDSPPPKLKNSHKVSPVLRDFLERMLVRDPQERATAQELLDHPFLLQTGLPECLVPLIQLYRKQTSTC
Chain of RAC-alpha serine/threonine-protein kinase (Homo sapiens) (P31749 whole entry): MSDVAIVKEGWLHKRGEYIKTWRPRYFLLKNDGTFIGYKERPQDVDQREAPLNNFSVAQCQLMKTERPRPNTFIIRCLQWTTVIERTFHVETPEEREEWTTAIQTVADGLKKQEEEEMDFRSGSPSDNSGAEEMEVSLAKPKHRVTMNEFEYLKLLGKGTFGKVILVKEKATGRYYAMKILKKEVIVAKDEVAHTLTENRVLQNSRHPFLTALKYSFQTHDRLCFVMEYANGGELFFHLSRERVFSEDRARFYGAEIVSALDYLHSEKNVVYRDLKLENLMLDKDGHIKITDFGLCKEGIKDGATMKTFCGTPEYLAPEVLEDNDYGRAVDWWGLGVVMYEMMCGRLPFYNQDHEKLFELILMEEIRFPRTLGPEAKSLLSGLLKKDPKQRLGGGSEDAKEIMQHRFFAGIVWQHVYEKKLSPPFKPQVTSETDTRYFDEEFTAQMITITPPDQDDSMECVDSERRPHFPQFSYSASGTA
Chain of Glycogen synthase kinase-3 beta (Homo sapiens) (P49841 whole entry, looked up): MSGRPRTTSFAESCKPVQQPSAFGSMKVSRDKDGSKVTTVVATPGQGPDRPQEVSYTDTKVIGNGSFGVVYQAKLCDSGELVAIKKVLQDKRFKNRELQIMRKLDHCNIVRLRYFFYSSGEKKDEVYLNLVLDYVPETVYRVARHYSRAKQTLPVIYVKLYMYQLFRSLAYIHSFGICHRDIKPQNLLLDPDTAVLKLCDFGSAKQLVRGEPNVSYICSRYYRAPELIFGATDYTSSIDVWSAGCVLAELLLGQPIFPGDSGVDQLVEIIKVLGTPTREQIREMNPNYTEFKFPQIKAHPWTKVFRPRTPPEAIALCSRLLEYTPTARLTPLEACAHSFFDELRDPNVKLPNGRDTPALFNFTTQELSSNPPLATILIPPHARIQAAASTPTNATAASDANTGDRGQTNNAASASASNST
Chain of Serine/threonine-protein kinase D2 (Homo sapiens) (Q9BZL6 whole entry): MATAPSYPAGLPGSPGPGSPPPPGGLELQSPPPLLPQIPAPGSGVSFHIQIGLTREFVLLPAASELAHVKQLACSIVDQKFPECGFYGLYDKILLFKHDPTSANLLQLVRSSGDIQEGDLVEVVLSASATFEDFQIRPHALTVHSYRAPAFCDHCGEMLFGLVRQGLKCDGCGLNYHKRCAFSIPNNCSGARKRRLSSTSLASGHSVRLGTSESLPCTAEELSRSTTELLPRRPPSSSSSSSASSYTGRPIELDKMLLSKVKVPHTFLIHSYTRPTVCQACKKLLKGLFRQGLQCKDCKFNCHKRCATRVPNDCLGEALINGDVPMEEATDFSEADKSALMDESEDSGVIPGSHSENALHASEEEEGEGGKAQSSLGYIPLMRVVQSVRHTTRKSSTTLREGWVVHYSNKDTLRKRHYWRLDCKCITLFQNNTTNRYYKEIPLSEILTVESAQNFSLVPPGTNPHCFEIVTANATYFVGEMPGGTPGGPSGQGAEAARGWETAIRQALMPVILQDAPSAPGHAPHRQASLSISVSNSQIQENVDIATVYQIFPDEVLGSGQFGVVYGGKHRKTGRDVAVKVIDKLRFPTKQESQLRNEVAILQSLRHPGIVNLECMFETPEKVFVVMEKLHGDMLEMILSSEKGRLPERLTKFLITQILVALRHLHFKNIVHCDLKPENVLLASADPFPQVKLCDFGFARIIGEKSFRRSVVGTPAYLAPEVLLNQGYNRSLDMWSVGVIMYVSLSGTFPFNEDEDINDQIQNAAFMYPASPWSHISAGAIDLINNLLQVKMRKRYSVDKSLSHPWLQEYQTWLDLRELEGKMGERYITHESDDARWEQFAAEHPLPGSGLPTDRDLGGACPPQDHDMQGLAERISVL
Chain of 5'-AMP-activated protein kinase subunit beta-1 (Homo sapiens) (Q9Y478 whole entry): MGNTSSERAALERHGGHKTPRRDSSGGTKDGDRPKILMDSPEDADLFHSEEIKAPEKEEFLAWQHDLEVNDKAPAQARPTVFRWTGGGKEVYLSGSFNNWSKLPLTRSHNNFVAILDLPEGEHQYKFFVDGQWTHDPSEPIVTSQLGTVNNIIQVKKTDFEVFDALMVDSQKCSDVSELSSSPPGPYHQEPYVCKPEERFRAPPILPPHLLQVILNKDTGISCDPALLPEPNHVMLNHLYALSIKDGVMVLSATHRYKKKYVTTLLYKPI

As for `N=C(N)NCCC[C@@H](NC(=O)[C@@H](CCCNC(=N)N)NC(=O)[C@@H](CCCNC(=N)N)NC(=O)[C@@H](CCCNC(=N)N)NC(=O)[C@@H](CCCNC(=N)N)NC(=O)[C@@H](CCCNC(=N)N)NC(=O)CCCCCNC(=O)[C@@H](CCCCN)NC(=O)CCCCCNC(=O)[C@H]1O[C@@H](n2cnc3c(N)ncnc32)[C@H](O)[C@@H]1O)C(N)=O` ({Adenosine(5'-uronoyl)-Ahx}-[dK][Ahx][dR][dR][dR][dR][dR][dR]-NH2), the inhibition was 55% in experiment [1]; 51% in [2]; 37% in experiment [3]; 51% in experiment [4]; 81% in experiment [5]; 106% in [6]. Besides, the inhibition in [7] worked out at 81%; in experiment [8], 106%; in experiment [9] it was 16%; in [10] it was 99%; in experiment [11] it was 62%; in [12] it was 89%.
